# Assay results of several laboratories.
# Each line is one published result; the experiments were not run side by side.
# Target: Dual specificity protein kinase TTK (TTK, Homo sapiens, UniProt P33981)
# One construct used (P33981 1-857): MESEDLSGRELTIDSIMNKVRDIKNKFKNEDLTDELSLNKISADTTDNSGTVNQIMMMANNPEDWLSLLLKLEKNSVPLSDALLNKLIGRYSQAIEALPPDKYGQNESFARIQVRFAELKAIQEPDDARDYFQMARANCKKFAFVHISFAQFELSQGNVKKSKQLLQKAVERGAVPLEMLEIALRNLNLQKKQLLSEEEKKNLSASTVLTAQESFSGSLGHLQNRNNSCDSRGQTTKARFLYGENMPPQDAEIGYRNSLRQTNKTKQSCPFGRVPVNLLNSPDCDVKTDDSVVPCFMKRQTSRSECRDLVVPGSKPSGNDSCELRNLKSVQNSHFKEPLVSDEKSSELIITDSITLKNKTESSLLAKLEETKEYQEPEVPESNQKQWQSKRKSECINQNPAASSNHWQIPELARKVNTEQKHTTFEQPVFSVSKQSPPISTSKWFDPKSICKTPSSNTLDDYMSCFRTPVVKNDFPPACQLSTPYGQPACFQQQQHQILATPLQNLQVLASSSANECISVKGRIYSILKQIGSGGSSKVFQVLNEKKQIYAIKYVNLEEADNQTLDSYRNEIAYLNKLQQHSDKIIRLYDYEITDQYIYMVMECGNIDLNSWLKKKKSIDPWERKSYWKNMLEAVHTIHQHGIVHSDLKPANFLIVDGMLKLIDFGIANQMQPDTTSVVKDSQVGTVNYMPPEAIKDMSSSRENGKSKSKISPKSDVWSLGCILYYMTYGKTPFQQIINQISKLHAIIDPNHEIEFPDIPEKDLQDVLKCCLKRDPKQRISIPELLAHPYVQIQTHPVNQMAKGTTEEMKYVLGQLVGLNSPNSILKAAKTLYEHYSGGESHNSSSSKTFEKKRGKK
SMILES,assay,conditions,quantity,value
Cn1cc(-c2cc(F)cc(N3CCn4c(cc5c4CCCC5)C3=O)c2CO)cc(Nc2ccc(N3CCN(C4COC4)CC3)cn2)c1=O,"enzyme activity, inhibitor",0.1 µM,inhibition,-17%
CC(C)(C)c1cc(C=C(C#N)C#N)cc(Br)c1O,"enzyme activity, inhibitor",0.5 µM,remaining activity,101%
Cn1cncc1[C@@](O)(COc1ccc(C#N)cc1-c1ccc(OC(F)(F)F)cc1)c1ccc(C#N)cc1,"cell-free assay, competition with immobilised ligand",1 µM,remaining binding,100%
O=c1[nH]c2ccccc2n1C1CCN(Cc2ccc(-c3[nH]c4cc5ncnc5cc4nc3-c3ccccc3)cc2)CC1,cell-free assay,0.5 µM,remaining signal,104%
Cn1cc(-c2cccc(N3CCc4c(sc5c4CC(C)(C)C5)C3=O)c2CO)cc(Nc2ccncn2)c1=O,"enzyme activity, inhibitor",1 µM,inhibition,-3%
N#CC1(c2ccccn2)CCN(Cc2cc(C(=O)O)c(=O)n3ccccc23)CC1,"cell-free assay, competition with immobilised ligand",1 µM,remaining binding,88%
Nc1ncc(-c2nc(N3CCOCC3)nc(N3CCOCC3)n2)c(C(F)F)n1,"binding, competition with immobilised ligand",10 µM,remaining binding,84%
Cc1nn(C)cc1-c1nc2c(N3CCN(Cc4ccc(Cl)cc4)CC3)c(Cl)cnc2[nH]1,"binding, competition with immobilised ligand",1 µM,remaining binding,100%
COc1ncccc1-c1cnn2ccc(N3CCN(C(=O)OC(C)C)CC3)nc12,"binding, competition with immobilised ligand",1 µM,remaining binding,100%
